According to ChEMBL document CHEMBL1777764, “Synthesis and evaluation of 1-(1H-indol-3-yl)ethanamine derivatives as new antibacterial agents” (Bioorg Med Chem, 2011):
In brackets after ≈: the same amount, converted by molar mass.

Assays:
[1] = tested on: Staphylococcus epidermidis; assay: Antibacterial activity against Staphylococcus epidermidis CIP 81.55 after 18 hrs by broth microdilution method; type: functional; settings: CIP 81.55, 18 h
Procedure, shortened: (§1)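 MIC by broth microdilution per ISO 20776-1:2006 and CLSI M07-A8. Inoculum 10^6 cfu/ml in Mueller-Hinton broth with compound serially diluted, final concentrations 2 to 128 ug/ml, duplicate rows, no-drug growth control. Incubation 18 h at 37 °C. MIC taken as lowest concentration giving complete inhibition of visible growth. Each compound tested at least twice.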

Staphylococcus aureus [2] = assay: Antibacterial activity against methicillin-resistant Staphylococcus aureus ATCC 33592 after 18 hrs by broth microdilution method; type: functional; settings: ATCC 33592, 18 h
Procedure, shortened: (§2)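 Broth microdilution following ISO 20776-1:2006 and CLSI M07-A8, in Mueller-Hinton broth. Inoculum was 10^6 cfu/ml, with compound serial dilutions spanning 2 to 128 ug/ml and a compound-free growth control well. Plates were incubated 18 h at 37 °C. MIC was the lowest concentration giving complete inhibition of visible growth. Each compound was tested at least twice.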

Staphylococcus aureus [3] = assay: Antibacterial activity against Staphylococcus aureus ATCC 9144 after 18 hrs by broth microdilution method; type: functional; settings: ATCC 9144, 18 h; procedure, shortened: as §1
Staphylococcus aureus [4] = assay: Antibacterial activity against Staphylococcus aureus ATCC 25923 after 18 hrs by broth microdilution method; type: functional; settings: ATCC 25923, 18 h; procedure, shortened: as §1
Staphylococcus aureus [5] = assay: Antibacterial activity against Staphylococcus aureus ATCC 29213 after 18 hrs by broth microdilution method; type: functional; settings: ATCC 29213, 18 h; procedure, shortened: as §1
Staphylococcus aureus [6] = assay: Antibacterial activity against vancomycin intermediate Staphylococcus aureus […] after 18 hrs by broth microdilution method; type: functional; procedure, shortened: as §2
Staphylococcus aureus [7] = assay: Antibacterial activity against Staphylococcus aureus CIP 103428 after 18 hrs by broth microdilution method; type: functional; settings: CIP 103428, 18 h; procedure, shortened: as §1
[8] = tested on: Staphylococcus epidermidis; assay: Antibacterial activity against Staphylococcus epidermidis CIP 103627 after 18 hrs by broth microdilution method; type: functional; settings: CIP 103627, 18 h; procedure, shortened: as §1
[9] = tested on: Staphylococcus epidermidis; assay: Antibacterial activity against Staphylococcus epidermidis ATCC 12228 after 18 hrs by broth microdilution method; type: functional; settings: ATCC 12228, 18 h; procedure, shortened: as §1
Staphylococcus aureus [10] = assay: Antibacterial activity against Staphylococcus aureus ATCC 6538 after 18 hrs by broth microdilution method; type: functional; settings: ATCC 6538, 18 h; procedure, shortened: as §1
Staphylococcus aureus [11] = assay: Antibacterial activity against Staphylococcus aureus CIP 65.6 after 18 hrs by broth microdilution method; type: functional; settings: CIP 65.6, 18 h; procedure, shortened: as §1
Streptococcus pneumoniae [12] = assay: Antibacterial activity against Streptococcus pneumoniae ATCC 6303 after 18 hrs by broth microdilution method; type: functional; settings: ATCC 6303, 18 h
Procedure, shortened: (§3)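 MIC by broth microdilution per ISO 20776-1:2006 and CLSI M07-A8. Inoculum 10^6 cfu/ml in Mueller-Hinton broth […]. Compound serially diluted, final 2 to 128 ug/ml, duplicate rows, no-drug growth control. Read after 18 h at 37 °C as lowest concentration fully inhibiting visible growth. At least two experiments.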

Streptococcus pneumoniae [13] = assay: Antibacterial activity against Streptococcus pneumoniae ATCC 49619 after 18 hrs by broth microdilution method; type: functional; settings: ATCC 49619, 18 h; procedure, shortened: as §3
Staphylococcus aureus [14] = assay: Antibacterial activity against methicillin-resistant Staphylococcus aureus CIP 65.25 after 18 hrs by broth microdilution method; type: functional; settings: CIP 65.25, 18 h; procedure, shortened: as §2
MRC5 = assay: Cytotoxicity against human MRC5 cells at 1 uM; type: cell-based; settings: mrc5, 1 µM
KB = assay: Cytotoxicity against human KB cells at 1 uM; type: cell-based
HCT-116 = assay: Cytotoxicity against human HCT116 cells at 1 uM; type: cell-based; settings: hct-116, 1 µM

| Compound | MIC [1] [µg/mL] | MIC (Staphylococcus aureus [2]) [µg/mL] | MIC (Staphylococcus aureus [3]) [µg/mL] | MIC (Staphylococcus aureus [4]) [µg/mL] | MIC (Staphylococcus aureus [5]) [µg/mL] | MIC (Staphylococcus aureus [6]) [µg/mL] | MIC (Staphylococcus aureus [7]) [µg/mL] | MIC [8] [µg/mL] | MIC [9] [µg/mL] | MIC (Staphylococcus aureus [10]) [µg/mL] | MIC (Staphylococcus aureus [11]) [µg/mL] | MIC (Streptococcus pneumoniae [12]) [µg/mL] | MIC (Streptococcus pneumoniae [13]) [µg/mL] | MIC (Staphylococcus aureus [14]) [µg/mL] | Activity (MRC5) | Activity (KB) | Activity (HCT-116) |
| --- | --- | --- | --- | --- | --- | --- | --- | --- | --- | --- | --- | --- | --- | --- | --- | --- | --- |
| CC(C)(C)OC(=O)NCC(c1c[nH]c2ccccc12)N(O)Cc1ccccc1 (centres undefined) | > 128 | > 128 | > 128 | > 128 | > 128 | > 128 | > 128 | > 128 | > 128 | > 128 | > 128 | > 128 | > 128 | > 128 | – | – | – |
| CC(c1c[nH]c2ccc(F)cc12)N(O)Cc1ccccc1 (centres undefined) | > 128 | > 128 | > 128 | > 128 | > 128 | > 128 | > 128 | > 128 | > 128 | > 128 | > 128 | > 128 | > 128 | > 128 | – | – | – |
| CC(C)CC(c1c[nH]c2ccc(F)cc12)N(O)Cc1ccccc1 (centres undefined) | 64 (≈ 196 µM) | 128 (≈ 392 µM) | 64 (≈ 196 µM) | 64 (≈ 196 µM) | 64 (≈ 196 µM) | 128 (≈ 392 µM) | 64 (≈ 196 µM) | 64 (≈ 196 µM) | 64 (≈ 196 µM) | 64 (≈ 196 µM) | 64 (≈ 196 µM) | 128 (≈ 392 µM) | 128 (≈ 392 µM) | 128 (≈ 392 µM) | – | – | – |
| CC(C)(C)OC(=O)NCC(c1c[nH]c2ccc(Cl)cc12)N(O)Cc1ccccc1 (centres undefined) | 16 (≈ 38.5 µM) | 16 (≈ 38.5 µM) | 16 (≈ 38.5 µM) | 16 (≈ 38.5 µM) | 16 (≈ 38.5 µM) | 16 (≈ 38.5 µM) | 16 (≈ 38.5 µM) | 16 (≈ 38.5 µM) | 16 (≈ 38.5 µM) | 16 (≈ 38.5 µM) | 16 (≈ 38.5 µM) | 64 (≈ 154 µM) | 64 (≈ 154 µM) | 16 (≈ 38.5 µM) | Non-toxic | Non-toxic | Non-toxic |
| CC(C)CC(c1c[nH]c2ccc(I)cc12)N(O)Cc1ccccc1 (centres undefined) | > 128 | > 128 | > 128 | > 128 | > 128 | > 128 | > 128 | > 128 | > 128 | > 128 | > 128 | > 128 | > 128 | > 128 | – | – | – |
| CC(c1c[nH]c2ccc(Br)cc12)N(O)Cc1ccccc1 (centres undefined) | > 128 | > 128 | > 128 | > 128 | > 128 | > 128 | > 128 | > 128 | > 128 | > 128 | > 128 | > 128 | > 128 | > 128 | – | – | – |
| CC(C)(C)OC(=O)NCC(c1c[nH]c2ccc(F)cc12)N(O)Cc1ccccc1 (centres undefined) | > 128 | > 128 | > 128 | > 128 | > 128 | > 128 | > 128 | > 128 | > 128 | > 128 | > 128 | > 128 | > 128 | > 128 | – | – | – |
| CC(C)CC(c1c[nH]c2ccc(Cl)cc12)N(O)Cc1ccccc1 (centres undefined) | > 128 | > 128 | > 128 | > 128 | > 128 | > 128 | > 128 | > 128 | > 128 | > 128 | > 128 | > 128 | > 128 | > 128 | – | – | – |
| CC(C)(C)OC(=O)NCC(c1c[nH]c2cc(F)ccc12)N(O)Cc1ccccc1 (centres undefined) | > 128 | > 128 | > 128 | > 128 | > 128 | > 128 | > 128 | > 128 | > 128 | > 128 | > 128 | > 128 | > 128 | > 128 | – | – | – |
